Measurements reported in ChEMBL document CHEMBL5058577, “EUbOPEN Chemogenomics Library 2 (Multiplex)” (2022).

Tested on: U2OS
Assay: Multiplex assay against U2OS
Assay type: toxicity, cell-based
Conditions: human
In short: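 Imaging took place on a CQ1 microscope at 37°C and 5% CO2 once compound had been added to live cells stained at seeding with Hoechst33342, BioTracker Green Microtubule Cytoskeleton Dye, MitoTracker Red and Annexin V Alexa Fluor 680. CellPathfinder machine-learning gating classed cells as Hoechst high-intensity objects or normal cells, classed normal cells as having healthy, pyknosed or fragmented nuclei, and classed pyknosed cells as mitotic or apoptotic. Tubulin, mitochondrial-mass and membrane-permeability phenotypes are per cents of the healthy-nucleus cells.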

[1] = 12 h, 1 µM, compound concentration 1 uM, replicate 1
[2] = 12 h, 1 µM, compound concentration 1 uM, replicate 2
[3] = 12 h, 10 µM, compound concentration 10 uM, replicate 1
[4] = 12 h, 10 µM, compound concentration 10 uM, replicate 2
[5] = 24 h, 1 µM, compound concentration 1 uM, replicate 1
[6] = 24 h, 1 µM, compound concentration 1 uM, replicate 2
[7] = 24 h, 10 µM, compound concentration 10 uM, replicate 1
[8] = 24 h, 10 µM, compound concentration 10 uM, replicate 2
[9] = 48 h, 1 µM, compound concentration 1 uM, replicate 1
[10] = 48 h, 1 µM, compound concentration 1 uM, replicate 2
[11] = 48 h, 10 µM, compound concentration 10 uM, replicate 1
[12] = 48 h, 10 µM, compound concentration 10 uM, replicate 2

SMILES: COc1cc2nc(N3CCN(C(=O)COc4c(OC)cccc4C(C)C)CC3)nc(N)c2cc1OC.Cl.Cl
- Population Apoptotic (%) [1]: 67%
- Population Fragmented Nuclei (%) [1]: 21%
- Population Healthy Nuclei (%) [1]: 66%
- Population Hoechst High Intensity Objects (%) [1]: 3%
- Population Membrane Permeable-Phenotype (%) [1]: 10%
- Population Mitochondria Different-Phenotype (%) [1]: 5%
- Population Mitotic Cells (%) [1]: 32%
- Population Normal (%) [1]: 96%
- Population Pyknosed Nuclei (%) [1]: 11%
- Population Tubulin-Different-Phenotype (%) [1]: 6%
- Total Cell Count [1]: 256
- Population Apoptotic (%) [2]: 33%
- Population Fragmented Nuclei (%) [2]: 10%
- Population Healthy Nuclei (%) [2]: 84%
- Population Hoechst High Intensity Objects (%) [2]: 2%
- Population Mitochondria Different-Phenotype (%) [2]: 6%
- Population Mitotic Cells (%) [2]: 66%
- Population Normal (%) [2]: 97%
- Population Pyknosed Nuclei (%) [2]: 4%
- Total Cell Count [2]: 136
- Population Apoptotic (%) [3]: 55%
- Population Fragmented Nuclei (%) [3]: 30%
- Population Healthy Nuclei (%) [3]: 43%
- Population Hoechst High Intensity Objects (%) [3]: 3%
- Population Membrane Permeable-Phenotype (%) [3]: 60%
- Population Mitochondria Different-Phenotype (%) [3]: 55%
- Population Mitotic Cells (%) [3]: 44%
- Population Normal (%) [3]: 96%
- Population Pyknosed Nuclei (%) [3]: 25%
- Population Tubulin-Different-Phenotype (%) [3]: 75%
- Total Cell Count [3]: 233
- Population Apoptotic (%) [4]: 66%
- Population Fragmented Nuclei (%) [4]: 19%
- Population Healthy Nuclei (%) [4]: 48%
- Population Hoechst High Intensity Objects (%) [4]: 0%
- Population Membrane Permeable-Phenotype (%) [4]: 54%
- Population Mitochondria Different-Phenotype (%) [4]: 65%
- Population Mitotic Cells (%) [4]: 33%
- Population Normal (%) [4]: 99%
- Population Pyknosed Nuclei (%) [4]: 32%
- Population Tubulin-Different-Phenotype (%) [4]: 68%
- Total Cell Count [4]: 151
- Population Apoptotic (%) [5]: 84%
- Population Fragmented Nuclei (%) [5]: 21%
- Population Healthy Nuclei (%) [5]: 67%
- Population Hoechst High Intensity Objects (%) [5]: 3%
- Population Membrane Permeable-Phenotype (%) [5]: 6%
- Population Mitochondria Different-Phenotype (%) [5]: 8%
- Population Mitotic Cells (%) [5]: 15%
- Population Normal (%) [5]: 96%
- Population Pyknosed Nuclei (%) [5]: 11%
- Population Tubulin-Different-Phenotype (%) [5]: 4%
- Total Cell Count [5]: 297
- Population Apoptotic (%) [6]: 80%
- Population Fragmented Nuclei (%) [6]: 15%
- Population Healthy Nuclei (%) [6]: 77%
- Population Hoechst High Intensity Objects (%) [6]: 0%
- Population Membrane Permeable-Phenotype (%) [6]: 10%
- Population Mitochondria Different-Phenotype (%) [6]: 7%
- Population Mitotic Cells (%) [6]: 20%
- Population Normal (%) [6]: 99%
- Population Pyknosed Nuclei (%) [6]: 6%
- Population Tubulin-Different-Phenotype (%) [6]: 5%
- Total Cell Count [6]: 154
- Population Apoptotic (%) [7]: 76%
- Population Fragmented Nuclei (%) [7]: 30%
- Population Healthy Nuclei (%) [7]: 36%
- Population Hoechst High Intensity Objects (%) [7]: 9%
- Population Membrane Permeable-Phenotype (%) [7]: 40%
- Population Mitochondria Different-Phenotype (%) [7]: 49%
- Population Mitotic Cells (%) [7]: 24%
- Population Normal (%) [7]: 90%
- Population Pyknosed Nuclei (%) [7]: 33%
- Population Tubulin-Different-Phenotype (%) [7]: 50%
- Total Cell Count [7]: 246
- Population Apoptotic (%) [8]: 87%
- Population Fragmented Nuclei (%) [8]: 20%
- Population Healthy Nuclei (%) [8]: 40%
- Population Hoechst High Intensity Objects (%) [8]: 12%
- Population Membrane Permeable-Phenotype (%) [8]: 49%
- Population Mitochondria Different-Phenotype (%) [8]: 50%
- Population Mitotic Cells (%) [8]: 12%
- Population Normal (%) [8]: 87%
- Population Pyknosed Nuclei (%) [8]: 39%
- Population Tubulin-Different-Phenotype (%) [8]: 60%
- Total Cell Count [8]: 185
- Population Apoptotic (%) [9]: 83%
- Population Fragmented Nuclei (%) [9]: 20%
- Population Healthy Nuclei (%) [9]: 70%
- Population Hoechst High Intensity Objects (%) [9]: 2%
- Population Membrane Permeable-Phenotype (%) [9]: 6%
- Population Mitochondria Different-Phenotype (%) [9]: 6%
- Population Mitotic Cells (%) [9]: 16%
- Population Normal (%) [9]: 97%
- Population Pyknosed Nuclei (%) [9]: 8%
- Population Tubulin-Different-Phenotype (%) [9]: 4%
- Total Cell Count [9]: 441
- Population Apoptotic (%) [10]: 75%
- Population Fragmented Nuclei (%) [10]: 16%
- Population Healthy Nuclei (%) [10]: 72%
- Population Hoechst High Intensity Objects (%) [10]: 3%
- Population Membrane Permeable-Phenotype (%) [10]: 7%
- Population Mitotic Cells (%) [10]: 25%
- Population Normal (%) [10]: 96%
- Population Pyknosed Nuclei (%) [10]: 11%
- Population Tubulin-Different-Phenotype (%) [10]: 6%
- Total Cell Count [10]: 225
- Population Apoptotic (%) [11]: 88%
- Population Fragmented Nuclei (%) [11]: 40%
- Population Healthy Nuclei (%) [11]: 21%
- Population Hoechst High Intensity Objects (%) [11]: 31%
- Population Membrane Permeable-Phenotype (%) [11]: 13%
- Population Mitochondria Different-Phenotype (%) [11]: 30%
- Population Mitotic Cells (%) [11]: 11%
- Population Normal (%) [11]: 68%
- Population Pyknosed Nuclei (%) [11]: 38%
- Population Tubulin-Different-Phenotype (%) [11]: 13%
- Total Cell Count [11]: 296
- Population Apoptotic (%) [12]: 93%
- Population Fragmented Nuclei (%) [12]: 24%
- Population Healthy Nuclei (%) [12]: 23%
- Population Hoechst High Intensity Objects (%) [12]: 32%
- Population Membrane Permeable-Phenotype (%) [12]: 27%
- Population Mitochondria Different-Phenotype (%) [12]: 10%
- Population Mitotic Cells (%) [12]: 6%
- Population Normal (%) [12]: 67%
- Population Pyknosed Nuclei (%) [12]: 51%
- Population Tubulin-Different-Phenotype (%) [12]: 24%
- Total Cell Count [12]: 180
